This passage reports IC50 results from ChEMBL document CHEMBL1144601, “Synthesis and antiproliferative properties of N3/8-disubstituted 3,8-diazabicyclo[3.2.1]octane analogues of 3,8-bis[2-(3,4,5-trimethoxyphenyl)pyridin-4-yl]methyl-piperazine” (Eur J Med Chem, 2007).

Bounds are passed on as bounds.

Type in all cases: functional, cell-based
The subject of one experiment is CCRF-CEM. Briefly: Antiproliferative activity against human CCRF-CEM cells by MTT assay. The method in brief:
(§1)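 Exponentially growing cells resuspended in growth medium with serial drug dilutions; viability read by MTT after 96 h at 37 °C, with untreated controls allowed at least three rounds of multiplication. IC50 is the concentration cutting proliferation by 50%, mean ± SD of three independent determinations. Haematological lines were grown in RPMI-1640 with 10% FCS and antibiotics. Solid-tumour lines were grown in their own media with 10% FCS.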
On the technique in general: Formazan colour is commonly taken as a measure of viable cells.

The test system of another experiment is CCRF-SB. Briefly: Antiproliferative activity against human CCRF-SB cells by MTT assay. The method in brief:
as §1

For the next experiment, the system named is HepG2. Briefly: Antiproliferative activity against human HepG2 cells by MTT assay. The method in brief:
as §1

In a further experiment the test system is WIL2-NS. Briefly: Antiproliferative activity against human WIL-2NS cells by MTT assay. The method in brief: as §1
In the next experiment the test system is SK-MEL-28. Briefly: Antiproliferative activity against human SK-MEL-28 cells by MTT assay. The method in brief: as §1
Another experiment deals with DU-145. Briefly: Antiproliferative activity against human DU145 cells by MTT assay. The method in brief:
as §1

The subject of the next experiment is MCF7. Briefly: Antiproliferative activity against human MCF7 cells by MTT assay. The method in brief: as §1
Experiment [1] in a line: Antiproliferative activity against human CRL7065 cells by MTT assay. The following applies: CRL-7065. The method in brief:
as §1

Another experiment concerns SK-MES-1. Briefly: Antiproliferative activity against human SKMES1 cells by MTT assay. In short, it runs like this:
as §1

The next experiment relates to MT4. Briefly: Antiproliferative activity against human MT4 cells by MTT assay. In short, it runs like this:
as §1

One may read the IC50 as the concentration that gives 50% inhibition. Read a high IC50 as lower potency. On to `c1ccc(-c2cccc(CN3CC4CCC(C3)N4Cc3cccc(-c4ccccc4)c3)c2)cc1`, for which the IC50 with CCRF-CEM amounted to 12 µM; with CCRF-SB, 10 µM; in the experiment with HepG2, 38 µM; in the experiment with WIL2-NS, 12 µM; in the experiment with SK-MEL-28, 15 µM; in the experiment with DU-145, 14 µM. For the same compound, the IC50 was 25 µM with MCF7, 41 µM in [1] and 10 µM in the experiment on SK-MES-1.

Regarding `c1ccc(CN2CC3CCC(C2)N3)cc1`, the IC50 in the experiment with CCRF-CEM, in the experiment on CCRF-SB, in the experiment on MT4, in the experiment on HepG2, in the experiment with WIL2-NS and in the experiment with SK-MEL-28 was greater than 100 µM each time. For the same compound, the IC50 (with DU-145; in the experiment on MCF7; in experiment [1]; in the experiment on SK-MES-1) was greater than 100 µM in each case.

For `c1ccc(-c2cc(CN3CC4CCC(C3)N4Cc3ccnc(-c4ccccc4)c3)ccn2)cc1`, the IC50 in the experiment with CCRF-CEM turned out to be 8 µM; with CCRF-SB, 11 µM; with MT4, 19 µM; with HepG2, 11 µM; with WIL2-NS, 15 µM; in the experiment with SK-MEL-28, 8 µM. In addition, the IC50 is 8 µM with DU-145, 9 µM with MCF7, greater than 100 µM in [1] and 11 µM in the experiment with SK-MES-1.

As to `Oc1ccc(-c2cc(CN3CC4CCC(C3)N4Cc3ccnc(-c4ccc(O)cc4)c3)ccn2)cc1`, the IC50 with CCRF-CEM amounted to 15 µM; in the experiment with CCRF-SB, 12 µM; with HepG2 it was 13 µM; with WIL2-NS, 18 µM; with SK-MEL-28, 19 µM; with DU-145 it was 15 µM. In addition, the IC50 in the experiment with MCF7 came out at 25 µM; in experiment [1], 80 µM; in the experiment with SK-MES-1, 23 µM.

With `c1ccc(-c2ccc(CN3CC4CCC(C3)N4Cc3ccc(-c4ccccc4)cc3)cc2)cc1`, the IC50 with CCRF-CEM is 7 µM; in the experiment with CCRF-SB, 6 µM; in the experiment with MT4, greater than 100 µM; in the experiment on HepG2 it was 45 µM; in the experiment on WIL2-NS, 11 µM; with SK-MEL-28, 6 µM. Further, the IC50 in the experiment on DU-145 was 7 µM; with MCF7 it was 84 µM; in experiment [1] it was greater than 100 µM; in the experiment with SK-MES-1, 43 µM.

For `Oc1cccc(-c2cc(CN3CC4CCC(C3)N4Cc3ccnc(-c4cccc(O)c4)c3)ccn2)c1`, the IC50 is 14 µM in the experiment on CCRF-CEM; 16 µM in the experiment with CCRF-SB; greater than 100 µM with HepG2; 28 µM in the experiment with WIL2-NS; greater than 100 µM with SK-MEL-28; greater than 100 µM with DU-145. Moreover, the IC50 (in the experiment with MCF7; in [1]; in the experiment on SK-MES-1) was greater than 100 µM in each case.

As to `O=[N+]([O-])c1cccc(-c2cc(CN3CC4CCC(C3)N4Cc3ccnc(-c4cccc([N+](=O)[O-])c4)c3)ccn2)c1`, the IC50 is 36 µM with CCRF-CEM; 27 µM with CCRF-SB; 41 µM with HepG2; 63 µM in the experiment with WIL2-NS; 31 µM with SK-MEL-28; 85 µM in the experiment on DU-145. Besides, the values for the IC50 (in the experiment on MCF7; in experiment [1]; in the experiment with SK-MES-1) were 68 µM, greater than 100 µM and 30 µM, respectively.

Turning to `Sc1ncnc2nc[nH]c12` [MERCAPTOPURINE ANHYDROUS], the IC50 was 1 µM in the experiment with CCRF-CEM; 1 µM with CCRF-SB; 0.1 µM with MT4; 8 µM in the experiment on HepG2; 3 µM with WIL2-NS; 15 µM with SK-MEL-28. Further, the IC50 in the experiment on DU-145 was 2 µM; in the experiment on MCF7, 3 µM; in experiment [1], greater than 100 µM; in the experiment on SK-MES-1, 58 µM.

As for `COc1ccc(-c2cc(CN3CC4CCC(C3)N4Cc3ccnc(-c4ccc(OC)cc4)c3)ccn2)cc1`, the IC50 with CCRF-CEM was determined as 3 µM; in the experiment on CCRF-SB it was 5 µM; with MT4 it was 4 µM; in the experiment with HepG2 it was 3 µM; in the experiment on WIL2-NS, 6 µM; in the experiment with SK-MEL-28, 2 µM. For the same compound, the IC50 in the experiment on DU-145 was 2 µM; in the experiment with MCF7, 6 µM; in [1] it was greater than 100 µM; with SK-MES-1, 3 µM.

As to `Cc1ccc(-c2cc(CN3CC4CCC(C3)N4Cc3ccnc(-c4ccc(C)cc4)c3)ccn2)cc1`, the IC50 in the experiment with CCRF-CEM worked out at 8 µM; in the experiment with CCRF-SB, 12 µM; in the experiment on HepG2, 7 µM; with WIL2-NS, 26 µM; in the experiment with SK-MEL-28 it was 7 µM; in the experiment with DU-145, 7 µM. The IC50 with MCF7 is 7 µM; in experiment [1] it was greater than 100 µM; in the experiment with SK-MES-1, 8 µM.

For the compound `Cc1cccc(-c2cc(CN3CC4CCC(C3)N4Cc3ccnc(-c4cccc(C)c4)c3)ccn2)c1`, the IC50 was 18 µM with CCRF-CEM; 18 µM in the experiment with CCRF-SB; greater than 100 µM in the experiment on MT4; 41 µM in the experiment with HepG2; 25 µM in the experiment on WIL2-NS; 15 µM in the experiment on SK-MEL-28. Moreover, the IC50 with DU-145 was 34 µM; in the experiment on MCF7 it was 24 µM; in experiment [1], greater than 100 µM; with SK-MES-1, 18 µM.

For `O=[N+]([O-])c1ccc(-c2cc(CN3CC4CCC(C3)N4Cc3ccnc(-c4ccc([N+](=O)[O-])cc4)c3)ccn2)cc1`, the IC50 with CCRF-CEM was 91 µM; in the experiment on CCRF-SB it was greater than 100 µM; in the experiment on HepG2 it was greater than 100 µM; with WIL2-NS, greater than 100 µM; in the experiment with SK-MEL-28, greater than 100 µM; in the experiment on DU-145 it was greater than 100 µM. In addition, the IC50 (in the experiment with MCF7; in experiment [1]; in the experiment with SK-MES-1) was greater than 100 µM in each case.

For the compound `CC[C@@]1(O)C(=O)OCc2c1cc1n(c2=O)Cc2cc3ccccc3nc2-1` [CAMPTOTHECIN], the IC50 worked out at 0.003 µM with CCRF-CEM; 0.003 µM in the experiment on CCRF-SB; 0.004 µM in the experiment on MT4; 0.03 µM with HepG2; 0.005 µM in the experiment with WIL2-NS; 0.04 µM in the experiment with SK-MEL-28. The IC50 with DU-145 was 0.01 µM; in the experiment on MCF7, 0.04 µM; in [1] it was 0.5 µM; with SK-MES-1, 0.01 µM.

With `Clc1ccc(-c2cc(CN3CC4CCC(C3)N4Cc3ccnc(-c4ccc(Cl)cc4)c3)ccn2)cc1`, the IC50 was determined as 7 µM in the experiment on CCRF-CEM; 13 µM in the experiment with CCRF-SB; 9 µM in the experiment with HepG2; 29 µM in the experiment on WIL2-NS; 10 µM in the experiment with SK-MEL-28; 9 µM with DU-145. Also, the half-maximal inhibitory concentration (IC50) in the experiment on MCF7 is 10 µM; in experiment [1], greater than 100 µM; in the experiment on SK-MES-1, 12 µM.

As for `O=C1C2CCC(N2)C(=O)N1Cc1ccccc1`, the IC50 with CCRF-CEM was 85 µM; in the experiment on CCRF-SB it was 88 µM; in the experiment on MT4, greater than 100 µM; in the experiment with HepG2, 92 µM; with WIL2-NS, greater than 100 µM; with SK-MEL-28, 96 µM. Further, the IC50 was 87 µM with DU-145, 86 µM with MCF7, greater than 100 µM in experiment [1] and 81 µM in the experiment on SK-MES-1.

For the compound `c1ccc2c(c1)ccc1c(CN3CC4CCC(C3)N4Cc3cccc4c3ccc3ccccc34)cccc12`, the IC50 in the experiment with CCRF-CEM turned out to be 6 µM; in the experiment on CCRF-SB, 9 µM; in the experiment with HepG2 it was 50 µM; in the experiment on WIL2-NS, 6 µM; in the experiment on SK-MEL-28, 30 µM; with DU-145, 41 µM. The IC50 worked out at 54 µM in the experiment on MCF7, 69 µM in experiment [1] and 40 µM in the experiment on SK-MES-1.

With `CC(=O)Nc1ccc(-c2cc(CN3CC4CCC(C3)N4Cc3ccnc(-c4ccc(NC(C)=O)cc4)c3)ccn2)cc1`, the IC50 came to 19 µM in the experiment on CCRF-CEM; 25 µM with CCRF-SB; 18 µM in the experiment with MT4; 30 µM with HepG2; 30 µM in the experiment with WIL2-NS; 20 µM in the experiment on SK-MEL-28. Also, the IC50 in the experiment on DU-145 is 42 µM; in the experiment with MCF7 it was 43 µM; in experiment [1], greater than 100 µM; in the experiment with SK-MES-1 it was 22 µM.

`c1ccc(CN2CC3CCC(C2)N3Cc2ccccc2)cc1`: the IC50 in the experiment with CCRF-CEM is 46 µM; in the experiment on CCRF-SB, 81 µM; in the experiment with MT4 it was greater than 100 µM; in the experiment with HepG2, greater than 100 µM; with WIL2-NS it was 60 µM; in the experiment with SK-MEL-28 it was greater than 100 µM. The IC50 (in the experiment with DU-145; with MCF7; in experiment [1]; with SK-MES-1) was greater than 100 µM in each case.

Take `COc1cccc(-c2cc(CN3CC4CCC(C3)N4Cc3ccnc(-c4cccc(OC)c4)c3)ccn2)c1`: the IC50 was 11 µM with CCRF-CEM; 12 µM in the experiment with CCRF-SB; 15 µM with HepG2; 13 µM in the experiment on WIL2-NS; 8 µM in the experiment with SK-MEL-28; 9 µM in the experiment on DU-145. The IC50 in the experiment with MCF7 is 15 µM; in experiment [1] it was greater than 100 µM; in the experiment with SK-MES-1, 8 µM.

On to `CC(=O)Nc1cccc(-c2cc(CN3CC4CCC(C3)N4Cc3ccnc(-c4cccc(NC(C)=O)c4)c3)ccn2)c1`, for which the IC50 in the experiment on CCRF-CEM was 16 µM; in the experiment on CCRF-SB, 17 µM; with MT4, greater than 100 µM; in the experiment with HepG2, 43 µM; in the experiment with WIL2-NS, 25 µM; in the experiment on SK-MEL-28, 34 µM. The IC50 in the experiment on DU-145 was 24 µM; in the experiment on MCF7, 23 µM; in experiment [1], greater than 100 µM; with SK-MES-1, 33 µM.

Consider `c1ccc2c(CN3CC4CCC(C3)N4Cc3cccc4ccccc34)cccc2c1`, for which the IC50 was found to be 8 µM in the experiment on CCRF-CEM; 7 µM with CCRF-SB; 18 µM in the experiment on HepG2; 7 µM in the experiment with WIL2-NS; 13 µM in the experiment on SK-MEL-28; 80 µM in the experiment on DU-145. Also, the results for the IC50 (with MCF7; in experiment [1]; in the experiment with SK-MES-1) were 11 µM, 20 µM and 17 µM, respectively.
